Source: PubChem BioAssay
Hits are enriched below; roughly 2.6% of the tested compounds scored in any of these assays.
ERAP1 HTS inh = human ERAP1 aminopeptidase inhibitors, primary screen, biochemical, single point, plate reader; inhibition, % at 10.7 µM; Endoplasmic reticulum aminopeptidase 1 (Homo sapiens), Q9NZ08; recombinant ERAP1, Leu-AMC fluorescence, 60 min; 0.15% of 340,000 active; AID 652197, 2013;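 active = mean replicate inhibition of at least 30%, or all replicates individually reaching that 30% level; inactive = mean below 30% and not every replicate reaching it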
E-selectin induc = E-selectin induction in HUVECs, primary screen, imaging, HUVEC, immunofluorescence imaging, single point; P16581; normalized: neutral wells 0, TNF-alpha wells 100; activation, % at 7.58 µM; 0.37% of 260,000 active;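 active = mean E-selectin-positive cell signal at least 10% of the positive control, reached in at least 60% of replicates, without over 20% cell loss; inconclusive = no rule given, readout overlaps actives, possibly toxicity-flagged; inactive = the rest, including those meeting only one limit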
Target sequence (P16581 whole entry, looked up): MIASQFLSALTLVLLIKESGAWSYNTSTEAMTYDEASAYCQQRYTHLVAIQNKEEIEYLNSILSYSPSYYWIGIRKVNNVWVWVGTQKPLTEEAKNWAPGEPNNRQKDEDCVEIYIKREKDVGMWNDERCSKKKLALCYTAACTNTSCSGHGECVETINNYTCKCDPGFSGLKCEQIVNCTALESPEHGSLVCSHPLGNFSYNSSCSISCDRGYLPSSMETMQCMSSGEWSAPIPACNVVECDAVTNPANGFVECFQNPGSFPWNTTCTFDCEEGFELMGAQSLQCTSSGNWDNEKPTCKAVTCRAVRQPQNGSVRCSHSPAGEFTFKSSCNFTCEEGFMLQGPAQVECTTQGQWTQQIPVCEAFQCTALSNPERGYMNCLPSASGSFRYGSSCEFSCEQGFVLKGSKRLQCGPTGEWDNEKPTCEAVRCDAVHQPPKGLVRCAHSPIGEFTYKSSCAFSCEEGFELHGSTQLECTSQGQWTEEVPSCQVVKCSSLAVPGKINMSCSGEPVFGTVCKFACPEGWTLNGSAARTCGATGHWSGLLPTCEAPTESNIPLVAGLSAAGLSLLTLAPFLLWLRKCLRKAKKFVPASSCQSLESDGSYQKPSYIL
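Material: HUVEC primary endothelial cells; Amount: 3,000 cells per well; Dosing: single concentration; Medium: EGM-2 growth medium on 0.1% gelatin-coated wells; Read-out basis: percent E-selectin-positive cells; Signal: immunofluorescence imaging; Control set: TNF-alpha, DMSO.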
DENV2 CPE rescue = inhibitors of DENV2 cytopathic effect, primary screen, cell-based, plate reader, single concentration. DENV2-infected cells, cytopathic effect rescue. CPE inhibition, % at 9.99 µM. 1.7% of 350,000 active; in the data active = CPE inhibition above about 20%, passing the limit was not always enough; inconclusive = no clear call, values can overlap the other calls; tested in BHK-21 cells
F508del corr = F508del CFTR correction, initial screen, CFBE line, single point | CFBE cells, YFP halide quenching; stimulated with forskolin plus potentiator P3; % fluorescence drop versus neutral controls | activity (quench increase), % at 7.58 µM | 0.36% of 350,000 active;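 active = mean added fluorescence quench of at least 8% versus neutral control, with both replicates also reaching 8%; inconclusive = only one of the mean or replicate conditions met; inactive = mean below 8% and not both replicates reaching 8%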;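 note: cells transiently co-express mutant CFTR-F508del with the halide-sensitive YFP; corrector assay measuring rescue of mutant channel to the surface after 24 h compound exposure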
GSIS activator = GLuc luminescence reporter in INS-1E cells, primary screen for activators of glucose-dependent secretion of insulin; INS-1E GLuc reporter insulin secretion, 2-3 h; activation, % at 16.6 µM; 0.61% of 370,000 active; AID 743287, 2014;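 active = lowest replicate activation of at least 40%, so every replicate reaches that level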
miR122 inh = miR-122 Renilla sensor signal increase in Huh7, primary screen, miR-122 inhibitor project, cell-based, single point, plate reader; Huh7 miR-122 Renilla luciferase sensor, 48 h; neutral wells = 0, positive control = 100; 0.3% of 340,000 active; AID 602342, 2012; activation (reporter increase), % at 12.5 µM;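 active = mean replicate activation score at least 90 and every replicate individually at or above 90; inconclusive = only one of the two criteria met; inactive = neither criterion met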;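 note: higher luciferase means less miR-122 activity so hits act as miR-122 inhibitors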
Of the large screens only hits and unclear results are named; the others gave an inactive call.

CN(C)C(=O)C[C@H]1CC[C@@H](NC(=O)c2ccc(F)cc2)[C@H](CO)O1	none
COc1ccc(OC)c(C2C3=C(COC3=O)Nc3cc4c(cc32)OCO4)c1 (stereo not drawn)	miR122 inh 140 (no result: ERAP1 HTS inh, E-selectin induc, DENV2 CPE rescue, F508del corr, GSIS activator)
C[C@@H]1CN([C@@H](C)CO)C(=O)Cc2cc(NS(=O)(=O)c3cn(C)cn3)ccc2O[C@H]1CN(C)Cc1ccc(C(F)(F)F)cc1	none
CCOC(=O)C1=CN(CC)S(=O)(=O)NC1c1cccc(OC)c1 (stereo not drawn)	DENV2 CPE rescue 23.7 (no result: E-selectin induc)
Cc1noc(C)c1NC(=O)N(C)C[C@H]1Oc2ccc(NS(C)(=O)=O)cc2CC(=O)N([C@@H](C)CO)C[C@@H]1C	none (no result: ERAP1 HTS inh)
COc1ccc(NC(=O)Nc2ccc3c(c2)CC(=O)N([C@H](C)CO)C[C@@H](C)[C@H](CN(C)Cc2ccc(C(=O)Nc4ccccc4N)cc2)O3)cc1	DENV2 CPE rescue 55.4 (no result: E-selectin induc, miR122 inh)
CCC(=O)N1C[C@H](C)[C@H](OC)CN(C)C(=O)c2cc(NC(=O)Nc3cccc(F)c3)ccc2OC[C@H]1C	none
COc1ccc(-c2ccc(SCC(=O)NCc3ccco3)nn2)cc1OC	GSIS activator 62 (no result: ERAP1 HTS inh, E-selectin induc, DENV2 CPE rescue, F508del corr)
Cc1ccc(C2CC(c3cccs3)=NN2C(=O)CSc2nc(=O)n3ccc(C)cc3n2)cc1 (stereo not drawn)	none (no result: E-selectin induc, miR122 inh)
Cc1ccc(S(=O)(=O)Nc2ccc3c(c2)C(=O)N([C@H](C)CO)C[C@@H](C)[C@H](CN(C)C(=O)CCC(F)(F)F)OCCCC[C@@H](C)O3)cc1	none (no result: E-selectin induc)
O=C(N1CCOCC1)N1CCN(c2ccccn2)CC1	GSIS activator 46 (no result: ERAP1 HTS inh, E-selectin induc, DENV2 CPE rescue, F508del corr)
O=C(NCCN1C(=O)C2C3C=CC(C3)C2C1=O)Nc1cccnc1 (stereo not drawn)	DENV2 CPE rescue 28.8
CN1C(=O)/C(=C\c2ccncc2)SC1=Nc1ccccc1	GSIS activator 67 (no result: ERAP1 HTS inh, E-selectin induc, DENV2 CPE rescue, F508del corr, miR122 inh)
CCCCCCCCCCOC(=O)Cn1c(COc2ccccc2OC)[n+](C)c2ccccc21	GSIS activator 179 (no result: ERAP1 HTS inh, miR122 inh)
CCOC(=O)c1c(NC(=O)Cn2nc(C(F)(F)F)cc2C)sc(C)c1C	GSIS activator 61 (no result: ERAP1 HTS inh, DENV2 CPE rescue, F508del corr)
CCCCCCN1C[C@H](n2cc(-c3ccc(F)cc3)nn2)[C@@H](O)C[C@@H]1c1ccccc1	DENV2 CPE rescue 92.7
CCOC(=O)c1c(NC(=O)Cn2nc(C(F)F)cc2C(F)F)sc(C)c1C	none (no result: ERAP1 HTS inh, E-selectin induc, DENV2 CPE rescue, F508del corr)
CO[C@H]1CN(C)C(=O)c2ccc(NC(=O)c3cc(C)on3)cc2OC[C@H](C)N(C)C[C@@H]1C	none (no result: miR122 inh)
CC1CCC(NC(=O)CCN2C(=O)C3C4C=CC(C4)C3C2=O)CC1 (stereo not drawn)	E-selectin induc 177
CC1Cc2ccccc2N1C(=O)COc1ccc2c(c1)OCO2 (stereo not drawn)	ERAP1 HTS inh 31
CCCC#Cc1ccc2c(c1)O[C@@H](CN(C)C(=O)NC(C)C)[C@@H](C)CN([C@@H](C)CO)S2(=O)=O	none
c1ccc2c(C(c3nnnn3-c3ccc4c(c3)OCCO4)N3CCCC3)ccnc2c1 (stereo not drawn)	none (no result: miR122 inh)
CC(C)NC(=O)Nc1ccc2c(c1)C(=O)N([C@@H](C)CO)C[C@H](C)[C@H](CN(C)C(=O)CCC(F)(F)F)OCCCC[C@@H](C)O2	none
C[C@@H]1CCCCO[C@H](CN(C)C(=O)C2CCCCC2)[C@@H](C)CN([C@@H](C)CO)C(=O)c2cc(N(C)C)ccc2O1	none (no result: ERAP1 HTS inh, DENV2 CPE rescue)
COc1ccc(S(=O)(=O)Nc2ccc3c(c2)C(=O)N([C@@H](C)CO)C[C@@H](C)[C@H](CN(C)C(=O)Cc2ccccc2)OCCCC[C@@H](C)O3)cc1	none
CCCOCCOC(=O)c1[nH]c2c(c1C)C(=O)CC(c1cc(OC)ccc1OC)C2 (stereo not drawn)	F508del corr 9.6
CCN1C(=O)[C@H]2[C@@H](c3ccc(OC)cc3)N3C(=O)CN(CCOC)C(=O)[C@@]3(Cc3ccccc3)[C@H]2C1=O	DENV2 CPE rescue 66
O=C(N[C@H]1CC[C@@H](CCNS(=O)(=O)c2ccc(Cl)cc2)O[C@@H]1CO)c1ccccn1	DENV2 CPE rescue 53.0
C[C@@H]1CN([C@H](C)CO)C(=O)c2cc(NC(=O)Cn3cnnn3)ccc2O[C@H]1CN(C)S(=O)(=O)c1ccccc1	E-selectin induc 39
Cc1noc(C)c1NC(=O)NCC[C@H]1CC[C@@H](NC(=O)Cc2cccnc2)[C@H](CO)O1	none (no result: miR122 inh)
COCCNC(=O)C1CCC(CNS(=O)(=O)c2ccc(F)cc2)CC1 (stereo not drawn)	DENV2 CPE rescue 34
CCOC(=O)C1=CN(Cc2cccc(-c3cccnc3)c2)S(=O)(=O)N(C)C1C (stereo not drawn)	none
COC(=O)C[C@@H]1CC[C@@H]2[C@H](COc3ccc(NC(=O)c4ccc(C(F)(F)F)cc4)cc3C(=O)N2C)O1	DENV2 CPE rescue inconclusive, F508del corr 11.3
CC(=O)OC1C2CCC1C([N+]1(C)CCCCC1)CC2 (stereo not drawn)	ERAP1 HTS inh 35 (no result: miR122 inh)
Cc1nc2c(c(=O)n1CCC1=CCCCC1)c1nc3ccccc3nc1n2/N=C/c1ccco1	none (no result: ERAP1 HTS inh, E-selectin induc, DENV2 CPE rescue, F508del corr)
COc1cccc(S(=O)(=O)Nc2ccc3c(c2)OC[C@H](C)NC[C@@H](C)[C@@H](OC)CN(C)C3=O)c1	none
CCCC(=O)Nc1ccc2c(c1)C(=O)N(C)[C@@H]1CC[C@H](CC(=O)NCC(F)(F)F)O[C@H]1CO2	none (no result: ERAP1 HTS inh)
CCOC(=O)Nc1ccc(N2CCOCC2)c(S(=O)(=O)N2CCOCC2)c1	DENV2 CPE rescue 26
CCCCn1c(N)c(N(CC)C(=O)c2ccco2)c(=O)[nH]c1=O	ERAP1 HTS inh 84 (no result: E-selectin induc)
C=CCNC(=O)[C@@H]1[C@H]2C(=O)O[C@H](c3ccccc3)[C@H](c3ccccc3)N2[C@H](c2ccc(OCCO)cc2)[C@@]12C(=O)Nc1ccc(C#CCCO)cc12	none (no result: E-selectin induc, GSIS activator, miR122 inh)
COc1ccc(C2=NOC(C(=O)NCc3ccccn3)C2)cc1OC (stereo not drawn)	GSIS activator 94 (no result: ERAP1 HTS inh, E-selectin induc, DENV2 CPE rescue, F508del corr)
CCN(Cc1ccccc1)c1ccc(/C=N/NC(=S)NC(C)C)cc1	none (no result: ERAP1 HTS inh, DENV2 CPE rescue, F508del corr, miR122 inh)
C[C@@H]1CN([C@H](C)CO)C(=O)c2cc(NC(=O)Nc3ccc(F)cc3)ccc2O[C@H]1CN(C)S(=O)(=O)c1cccs1	E-selectin induc 38.7
COc1cc(C)c(S(=O)(=O)N2CCN=C2c2ccccc2)cc1C	none (no result: ERAP1 HTS inh, DENV2 CPE rescue, F508del corr, miR122 inh)
Nc1ccn([C@@H]2O[C@H](C(=O)N3CCN(c4ccc(Cl)cn4)CC3)[C@@H](O)[C@H]2O)c(=O)n1	none
CC(=O)Nc1cnc(-c2ccccc2C(C)=O)cn1	none
CCc1c(C)c(C#N)c2nc3ccccc3n2c1NCCCN(C)C	none
O=C(Nc1ccccc1F)N1C[C@H]2[C@@H](c3ccccc31)[C@@H](CO)N2C(=O)C1CCCCC1	DENV2 CPE rescue 61
